From ChEMBL document CHEMBL4689842, “EUbOPEN Chemogenomics Library wave 1” (2021)

Legend:
Type in all cases: toxicity, cell-based
Fibroblast = assay: Multiplex assay against human fibroblast
In short: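 Hoechst33342, BioTracker Green Microtubule Cytoskeleton Dye, MitoTracker Red and Annexin V Alexa Fluor 680 were added to live cells at seeding, and imaging on a CQ1 microscope at 37°C and 5% CO2 followed compound addition. Gating by CellPathfinder machine learning separated cells into Hoechst high-intensity objects or normal cells, then normal cells into healthy, pyknosed or fragmented nuclei, then pyknosed cells into mitotic or apoptotic. Per cents of healthy-nucleus cells are reported for the tubulin, mitochondrial-mass and membrane-permeability phenotypes.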

HEK-293T = assay: Incucyte cell viability with HEK293T; conditions: human, 10 µM, compound concentration 10 uM; also: filed as whole numbers so only -1 and 0 and 1 occur
U2OS = assay: Incucyte cell viability with U2OS; conditions: human, 10 µM, compound concentration 10 uM; also: filed as whole numbers so only -1 and 0 and 1 occur
[1] = 12 h, 1 µM, compound concentration 1 uM, replicate 1
[2] = 12 h, 1 µM, compound concentration 1 uM, replicate 2
[3] = 12 h, 10 µM, compound concentration 10 uM, replicate 1
[4] = 12 h, 10 µM, compound concentration 10 uM, replicate 2
[5] = 24 h, 1 µM, compound concentration 1 uM, replicate 1
[6] = 24 h, 1 µM, compound concentration 1 uM, replicate 2
[7] = 24 h, 10 µM, compound concentration 10 uM, replicate 1
[8] = 24 h, 10 µM, compound concentration 10 uM, replicate 2
[9] = 6 h, replicate number 1, timepoint 6 hours
[10] = 12 h, replicate number 1, timepoint 12 hours
[11] = 18 h, replicate number 1, timepoint 18 hours
[12] = 24 h, replicate number 1, timepoint 24 hours

SMILES: Cc1ccc(NC(=O)Nc2cc(C(F)(F)F)ccc2F)cc1Nc1ccc2c(c1)NC(=O)/C2=C\c1ccc[nH]1
- Population Apoptotic (%) (Fibroblast; [1]): 36%
- Population Fragmented Nuclei (%) (Fibroblast; [1]): 13%
- Population Healthy Nuclei (%) (Fibroblast; [1]): 59%
- Population Hoechst High Intensity Objects (%) (Fibroblast; [1]): 10%
- Population Membrane Permeable-Phenotype (%) (Fibroblast; [1]): 58%
- Population Mitochondria Different-Phenotype (%) (Fibroblast; [1]): 0%
- Population Mitotic Cells (%) (Fibroblast; [1]): 63%
- Population Normal (%) (Fibroblast; [1]): 89%
- Population Pyknosed Nuclei (%) (Fibroblast; [1]): 27%
- Population Tubulin-Different-Phenotype (%) (Fibroblast; [1]): 36%
- Total Cell Count (Fibroblast; [1]): 178
- Population Apoptotic (%) (Fibroblast; [2]): 100%
- Population Fragmented Nuclei (%) (Fibroblast; [2]): 60%
- Population Healthy Nuclei (%) (Fibroblast; [2]): 36%
- Population Hoechst High Intensity Objects (%) (Fibroblast; [2]): 50%
- Population Membrane Permeable-Phenotype (%) (Fibroblast; [2]): 63%
- Population Mitochondria Different-Phenotype (%) (Fibroblast; [2]): 18%
- Population Mitotic Cells (%) (Fibroblast; [2]): 0%
- Population Normal (%) (Fibroblast; [2]): 49%
- Population Pyknosed Nuclei (%) (Fibroblast; [2]): 3%
- Population Tubulin-Different-Phenotype (%) (Fibroblast; [2]): 54%
- Total Cell Count (Fibroblast; [2]): 61
- Population Apoptotic (%) (Fibroblast; [3]): 66%
- Population Fragmented Nuclei (%) (Fibroblast; [3]): 15%
- Population Healthy Nuclei (%) (Fibroblast; [3]): 52%
- Population Hoechst High Intensity Objects (%) (Fibroblast; [3]): 17%
- Population Membrane Permeable-Phenotype (%) (Fibroblast; [3]): 4%
- Population Mitochondria Different-Phenotype (%) (Fibroblast; [3]): 3%
- Population Mitotic Cells (%) (Fibroblast; [3]): 33%
- Population Normal (%) (Fibroblast; [3]): 82%
- Population Pyknosed Nuclei (%) (Fibroblast; [3]): 32%
- Population Tubulin-Different-Phenotype (%) (Fibroblast; [3]): 5%
- Total Cell Count (Fibroblast; [3]): 210
- Population Apoptotic (%) (Fibroblast; [4]): 20%
- Population Fragmented Nuclei (%) (Fibroblast; [4]): 50%
- Population Healthy Nuclei (%) (Fibroblast; [4]): 40%
- Population Hoechst High Intensity Objects (%) (Fibroblast; [4]): 20%
- Population Membrane Permeable-Phenotype (%) (Fibroblast; [4]): 0%
- Population Mitochondria Different-Phenotype (%) (Fibroblast; [4]): 19%
- Population Mitotic Cells (%) (Fibroblast; [4]): 80%
- Population Normal (%) (Fibroblast; [4]): 80%
- Population Pyknosed Nuclei (%) (Fibroblast; [4]): 9%
- Population Tubulin-Different-Phenotype (%) (Fibroblast; [4]): 0%
- Total Cell Count (Fibroblast; [4]): 65
- Population Apoptotic (%) (Fibroblast; [5]): 28%
- Population Fragmented Nuclei (%) (Fibroblast; [5]): 10%
- Population Healthy Nuclei (%) (Fibroblast; [5]): 61%
- Population Hoechst High Intensity Objects (%) (Fibroblast; [5]): 8%
- Population Membrane Permeable-Phenotype (%) (Fibroblast; [5]): 51%
- Population Mitochondria Different-Phenotype (%) (Fibroblast; [5]): 0%
- Population Mitotic Cells (%) (Fibroblast; [5]): 71%
- Population Normal (%) (Fibroblast; [5]): 91%
- Population Pyknosed Nuclei (%) (Fibroblast; [5]): 27%
- Population Tubulin-Different-Phenotype (%) (Fibroblast; [5]): 31%
- Total Cell Count (Fibroblast; [5]): 179
- Population Apoptotic (%) (Fibroblast; [6]): 100%
- Population Fragmented Nuclei (%) (Fibroblast; [6]): 61%
- Population Healthy Nuclei (%) (Fibroblast; [6]): 34%
- Population Hoechst High Intensity Objects (%) (Fibroblast; [6]): 55%
- Population Membrane Permeable-Phenotype (%) (Fibroblast; [6]): 55%
- Population Mitochondria Different-Phenotype (%) (Fibroblast; [6]): 11%
- Population Mitotic Cells (%) (Fibroblast; [6]): 0%
- Population Normal (%) (Fibroblast; [6]): 44%
- Population Pyknosed Nuclei (%) (Fibroblast; [6]): 3%
- Population Tubulin-Different-Phenotype (%) (Fibroblast; [6]): 55%
- Total Cell Count (Fibroblast; [6]): 59
- Population Apoptotic (%) (Fibroblast; [7]): 51%
- Population Fragmented Nuclei (%) (Fibroblast; [7]): 18%
- Population Healthy Nuclei (%) (Fibroblast; [7]): 61%
- Population Hoechst High Intensity Objects (%) (Fibroblast; [7]): 17%
- Population Membrane Permeable-Phenotype (%) (Fibroblast; [7]): 5%
- Population Mitochondria Different-Phenotype (%) (Fibroblast; [7]): 3%
- Population Mitotic Cells (%) (Fibroblast; [7]): 48%
- Population Normal (%) (Fibroblast; [7]): 82%
- Population Pyknosed Nuclei (%) (Fibroblast; [7]): 20%
- Population Tubulin-Different-Phenotype (%) (Fibroblast; [7]): 5%
- Total Cell Count (Fibroblast; [7]): 237
- Population Apoptotic (%) (Fibroblast; [8]): 50%
- Population Fragmented Nuclei (%) (Fibroblast; [8]): 54%
- Population Healthy Nuclei (%) (Fibroblast; [8]): 41%
- Population Hoechst High Intensity Objects (%) (Fibroblast; [8]): 29%
- Population Membrane Permeable-Phenotype (%) (Fibroblast; [8]): 0%
- Population Mitochondria Different-Phenotype (%) (Fibroblast; [8]): 5%
- Population Mitotic Cells (%) (Fibroblast; [8]): 50%
- Population Normal (%) (Fibroblast; [8]): 70%
- Population Pyknosed Nuclei (%) (Fibroblast; [8]): 4%
- Population Tubulin-Different-Phenotype (%) (Fibroblast; [8]): 10%
- Total Cell Count (Fibroblast; [8]): 65
- Growth Rate (HEK-293T; 0 h, replicate number 1, timepoint 0 hours): 0
- Growth Rate (HEK-293T; [9]): 0
- Growth Rate (HEK-293T; [10]): 0
- Growth Rate (HEK-293T; [11]): 0
- Growth Rate (HEK-293T; [12]): 0
- Growth Rate (U2OS; [9]): 1
- Growth Rate (U2OS; [10]): 0
- Growth Rate (U2OS; 12 h, replicate number 2, timepoint 12 hours): 1
- Growth Rate (U2OS; [11]): 0
- Growth Rate (U2OS; [12]): 0
